# Results reported in ChEMBL document CHEMBL3044969, “Syntheses and biological activities of dihydro-5,6-dehydrokawain derivatives” (1996).
# Calls of active or inactive are those of the source. The rule behind the calls is not given here.
# Assays:
# Athelia rolfsii [1] = assay: Antifungal activity against Athelia rolfsii assessed as growth inhibition at 1000 ppm by agar dilution method relative to control; type: functional; conditions: Agroathelia rolfsii; read-out: GI
# Outline: (§1)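 Pythium sp. and Corticium rolfsii were each grown on potato dextrose agar (1.5% agar) for 5 days at 27°C before testing. Growth inhibition was measured by agar dilution, following a previously reported method.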
# Pythium [2] = assay: Antifungal activity against Pythium sp. assessed as growth inhibition at 1000 ppm by agar dilution method relative to control; type: functional; conditions: read-out: GI; outline: as §1
# Athelia rolfsii [3] = assay: Antifungal activity against Athelia rolfsii assessed as growth inhibition at 100 ppm by agar dilution method relative to control; type: functional; conditions: Agroathelia rolfsii; read-out: GI; outline: as §1
# Pythium [4] = assay: Antifungal activity against Pythium sp. assessed as growth inhibition at 100 ppm by agar dilution method relative to control; type: functional; conditions: read-out: GI; outline: as §1
# Coptotermes formosanus [5] = assay: Insecticidal activity against Coptotermes formosanus assessed as increase in mortality at 0.1 to 1 mg/filter paper measured for 14 days; type: functional, organism-based
# Outline: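 Termite mortality was counted in three replicates and the replicates were combined into a mean. Mortality is given as a percentage relative to an untreated control group of termites.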
# Coptotermes formosanus [6] = assay: Insecticidal activity against Coptotermes formosanus assessed as increase in mortality at 1 mg/filter paper measured for 14 days relative to control; type: functional
# Outline: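 The termite assay was run in three replicates, which were combined into a mean. Mortality is given as a percentage relative to the untreated control termite group.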
structure (smiles),measurement,setting,value
"COc1cc(CCc2ccccc2)oc(=O)c1 [DIHYDRO-5,6-DEHYDROKAWAIN]",inhibition of growth at 1000 ppm,Athelia rolfsii [1],96%
same,inhibition of growth at 1000 ppm,Pythium [2],94%
same,inhibition of growth at 100 ppm,Athelia rolfsii [3],64%
same,inhibition of growth at 100 ppm,Pythium [4],72%
same,Activity,Coptotermes formosanus [5],inactive
COP(=S)(OC)Oc1cc(CCc2ccccc2)oc(=O)c1,inhibition of growth at 1000 ppm,Athelia rolfsii [1],98%
same,inhibition of growth at 1000 ppm,Pythium [2],88%
same,inhibition of growth at 100 ppm,Athelia rolfsii [3],91%
same,inhibition of growth at 100 ppm,Pythium [4],50%
same,mortality,Coptotermes formosanus [6],93%
O=c1cc(O)cc(CCc2ccccc2)o1,inhibition of growth at 1000 ppm,Athelia rolfsii [1],100%
same,inhibition of growth at 1000 ppm,Pythium [2],100%
same,inhibition of growth at 100 ppm,Athelia rolfsii [3],44%
same,inhibition of growth at 100 ppm,Pythium [4],22%
same,Activity,Coptotermes formosanus [5],inactive
COc1cc(/C=C/c2ccccc2)oc(=O)c1 [DESMETHOXYYANGONIN],inhibition of growth at 1000 ppm,Athelia rolfsii [1],54%
same,inhibition of growth at 1000 ppm,Pythium [2],86%
same,inhibition of growth at 100 ppm,Athelia rolfsii [3],0%
same,inhibition of growth at 100 ppm,Pythium [4],42%
CCOP(=S)(OCC)Oc1cc(CCc2ccccc2)oc(=O)c1,inhibition of growth at 1000 ppm,Athelia rolfsii [1],66%
same,inhibition of growth at 1000 ppm,Pythium [2],44%
same,inhibition of growth at 100 ppm,Athelia rolfsii [3],57%
same,inhibition of growth at 100 ppm,Pythium [4],18%
same,mortality,Coptotermes formosanus [6],50%
